PMC10872613 (Journal of immunology (Baltimore, Md. : 1950), 2024)
Entries after “also recorded” stand apart in the source; their conditions may differ. Like-named read-outs stand apart in the source and are kept apart here. Values belong to the compound of their own block, whether it stands above or below them.

Assays:
[1] = system: bovine pancreatic trypsin; details: concentrations up to 200 μM; cited from earlier work
[2] = system: CP activation by heparin-induced immune complexes; test: CP activation by heparin-induced immune complexes in whole blood; type: cell-based, human; details: highest concentration examined (series 1,000 – 10 μM)
How it was run: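 Healthy-donor whole blood was anticoagulated with ACD (1.4 mL per 8.6 mL blood). It was preincubated 30 min at room temperature with buffer, test compound (1000–10 μM) or B. miyamotoi FbpA-C/FbpB-C control proteins (100 μg/mL). Anti-PF4/heparin antibody KKO (50 μg/mL), PF4 (25 μg/mL) and heparin (1 U/mL) were then added, 30 min at 37 °C. Plasma was quenched with 10 mM EDTA, and C5a was measured by sandwich ELISA.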

[3] = system: Cathepsin-G; test: Cathepsin G chromogenic assay; type: biochemical, human; details: inhibitor 0 to 29.4 μM; data not shown
How it was run: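 Cathepsin G (9.5 nM) was assayed at 25 °C with inhibitor 0–29.4 μM and fixed 0.92 mM succinyl-Ala-Ala-Pro-Phe-p-nitroanilide (ε400 = 12.3 mM−1 cm−1). Buffer: 50 mM HEPES pH 7.4, 140 mM NaCl, 0.025% Tween-20, 20.7% DMSO. Microplate chromogenic read-out.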

[4] = target: T1, C1s purified from human serum (Homo sapiens, UniProt P09871); test: Native C1s chromogenic ZGR assay; type: biochemical
T1 sequence (P09871 16-437 limits assumed): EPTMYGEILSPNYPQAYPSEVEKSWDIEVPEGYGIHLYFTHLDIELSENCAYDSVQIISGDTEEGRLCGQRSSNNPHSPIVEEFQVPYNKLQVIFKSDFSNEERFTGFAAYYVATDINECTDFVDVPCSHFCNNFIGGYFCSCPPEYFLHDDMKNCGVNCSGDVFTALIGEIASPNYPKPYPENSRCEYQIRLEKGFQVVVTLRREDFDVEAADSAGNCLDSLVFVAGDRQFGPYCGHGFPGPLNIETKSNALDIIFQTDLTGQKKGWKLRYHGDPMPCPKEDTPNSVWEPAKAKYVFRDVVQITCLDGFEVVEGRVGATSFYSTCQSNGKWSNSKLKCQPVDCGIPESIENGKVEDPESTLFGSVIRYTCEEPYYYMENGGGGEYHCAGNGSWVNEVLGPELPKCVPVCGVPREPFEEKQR
T1 sequence (P09871 438-688 limits assumed): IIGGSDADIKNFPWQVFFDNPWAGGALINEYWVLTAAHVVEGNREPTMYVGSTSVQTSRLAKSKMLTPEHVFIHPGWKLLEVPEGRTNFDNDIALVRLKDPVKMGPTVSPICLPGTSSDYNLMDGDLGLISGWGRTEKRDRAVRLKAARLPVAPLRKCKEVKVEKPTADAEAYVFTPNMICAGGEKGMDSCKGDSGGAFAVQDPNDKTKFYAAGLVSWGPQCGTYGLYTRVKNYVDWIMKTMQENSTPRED

[5] = system: Neutrophil Elastase; test: Neutrophil elastase chromogenic assay; type: biochemical, human; details: inhibitor 0 to 29.4 μM
How it was run: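 Neutrophil elastase purified from human sputum (6.9 nM) was run at 25 °C with inhibitor 0–29.4 μM and fixed 52 μM methoxysuccinyl-Ala-Ala-Pro-Val-p-nitroanilide (ε400 = 12.3 mM−1 cm−1). Buffer: 50 mM HEPES pH 7.4, 140 mM NaCl, 0.05% Tween-20. Microplate chromogenic read-out.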

[6] = target: T2, C1r purified from human serum (Homo sapiens, UniProt P00736); test: C1r chromogenic ZGR assay; type: biochemical
T2 sequence (P00736 18-463 limits assumed): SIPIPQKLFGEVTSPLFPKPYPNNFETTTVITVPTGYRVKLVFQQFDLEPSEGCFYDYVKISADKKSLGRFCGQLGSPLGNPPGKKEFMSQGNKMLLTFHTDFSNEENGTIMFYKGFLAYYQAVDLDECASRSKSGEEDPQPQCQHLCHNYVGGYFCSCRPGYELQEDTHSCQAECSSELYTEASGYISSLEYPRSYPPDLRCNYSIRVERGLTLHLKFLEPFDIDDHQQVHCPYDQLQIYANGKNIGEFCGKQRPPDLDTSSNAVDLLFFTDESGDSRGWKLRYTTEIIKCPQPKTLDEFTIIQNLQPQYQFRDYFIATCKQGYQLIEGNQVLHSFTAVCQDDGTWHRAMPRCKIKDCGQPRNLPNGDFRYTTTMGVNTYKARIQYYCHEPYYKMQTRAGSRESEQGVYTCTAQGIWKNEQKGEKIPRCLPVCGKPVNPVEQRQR
T2 sequence (P00736 464-705 limits assumed): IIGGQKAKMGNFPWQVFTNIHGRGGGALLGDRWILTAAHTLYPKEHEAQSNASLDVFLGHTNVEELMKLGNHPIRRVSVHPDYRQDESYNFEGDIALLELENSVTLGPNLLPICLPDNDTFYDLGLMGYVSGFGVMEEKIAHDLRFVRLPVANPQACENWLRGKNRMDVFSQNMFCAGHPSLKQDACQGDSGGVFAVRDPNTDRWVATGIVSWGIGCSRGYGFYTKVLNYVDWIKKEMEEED
How it was run: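 Human serum-derived C1r (10 nM) at 25 °C in 50 mM HEPES pH 7.4, 140 mM NaCl, 0.005% Tween-20, 10% DMSO, with 0.44 mM DTNB as indicator. Initial velocities of Z-Gly-Arg-thiobenzyl ester (ZGR) hydrolysis were read at four ZGR levels (~0.1–0.7 x Km) × five inhibitor levels (0–~0.8 x Ki) in microplates. Data (n = 3) were globally fit to a competitive inhibition model.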

[7] = target: T3, mouse C1s-2SP (Mus musculus, UniProt Q8CG14); test: Mouse C1s-2SP chromogenic ZGR assay; type: biochemical
T3 sequence (Q8CG14 357-423 limits assumed): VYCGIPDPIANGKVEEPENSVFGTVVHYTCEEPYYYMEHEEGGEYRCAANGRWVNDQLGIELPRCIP
T3 sequence (Q8CG14 438-688 limits assumed): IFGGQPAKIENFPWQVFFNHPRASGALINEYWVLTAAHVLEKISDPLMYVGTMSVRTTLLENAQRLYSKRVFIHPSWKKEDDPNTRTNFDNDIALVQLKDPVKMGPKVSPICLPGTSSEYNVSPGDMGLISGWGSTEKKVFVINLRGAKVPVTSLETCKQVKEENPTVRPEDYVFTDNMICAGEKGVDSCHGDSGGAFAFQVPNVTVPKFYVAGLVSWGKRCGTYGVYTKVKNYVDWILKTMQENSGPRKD
How it was run: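 Recombinant mouse C1s-2SP (2.5 nM) was tested at 25 °C in 50 mM HEPES pH 7.4, 140 mM NaCl, 0.005% Tween-20, 5% DMSO, 0.44 mM DTNB. ZGR initial velocities were measured at four substrate levels (~2.3–9.4 x Km) and five inhibitor levels (0–~8.4 x Ki). Triplicate data were globally fit to a competitive inhibition model.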

[8] = Aqueous solubility; type: physicochemical; details: water
[9] = system: Factor Xa; test: Factor Xa chromogenic ZGR assay; type: biochemical; details: inhibitor 0 to 226 μM
How it was run: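 Buffer: 50 mM HEPES pH 7.4, 140 mM NaCl, 0.025% Tween-20, 5% DMSO, with 0.59 mM DTNB indicator. Thiol release was read chromogenically in microplates.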

[10] = target: thrombin (Homo sapiens, UniProt P00734); test: Thrombin chromogenic ZGR assay; type: biochemical
How it was run: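 Serum-purified activated thrombin (2.7 nM) was assayed at 25 °C in 50 mM HEPES pH 7.4, 140 mM NaCl, 0.005% Tween-20, 5% DMSO with 0.59 mM DTNB. Initial ZGR hydrolysis rates were measured at four ZGR levels (~Km–9 x Km) × five inhibitor levels (0–~3.4 x Ki). Triplicate data were globally fit to a competitive inhibition model.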

[11] = system: lectin pathway (LP); test: LP ELISA; type: biochemical, human; details: 100 μM A1, C1q-depleted serum, mannan-coated plates
[12] = target: T4, C1s (Homo sapiens, UniProt P09871); test: Cleavage of C2 by C1s; type: biochemical
T4 sequence (P09871 16-437 limits assumed): T1 sequence (P09871 16-437 limits assumed)
T4 sequence (P09871 438-688 limits assumed): T1 sequence (P09871 438-688 limits assumed)
How it was run: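 Serum-derived activated C1s (6.25 nM) was mixed with a two-fold test compound series (100–1.56 μM) in HBS++ and C2 was added (0.5 mg/mL stock), 1 h at 37 °C. Products were separated by SDS-PAGE with Coomassie staining. C2b band density was corrected for total C2 and normalized to a C1s + C2 control. Triplicates were fit to a four-parameter dose-response model.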

[13] = target: T5, C1s-2SP (Homo sapiens, UniProt P09871); test: C1s-2SP chromogenic ZGR cleavage assay; type: biochemical; details: for C1s-2SP activity (initial velocity of ZGR cleavage): 100 μM compound, single-concentration screen, compared with mean of library; for loss of activity compared to A1: Ki against human C1s-2SP relative to A1
T5 sequence (P09871 357-423 limits assumed): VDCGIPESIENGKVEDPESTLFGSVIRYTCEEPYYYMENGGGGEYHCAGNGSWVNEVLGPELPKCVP
T5 sequence (P09871 438-688 limits assumed): T1 sequence (P09871 438-688 limits assumed)
How it was run: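 Recombinant human C1s-2SP was expressed in E. coli BL21(DE3), purified by denaturing IMAC, refolded in glutathione redox buffer and isolated by gel filtration. The enzyme (2.4 nM) was run at 25 °C in 50 mM HEPES pH 7.4, 140 mM NaCl, 0.005% Tween-20, 5% DMSO, 0.44 mM DTNB. ZGR initial velocities were read on a 4×5 grid (~0.2–1.2 x Km; inhibitor 0–~2.6 x Ki), n = 3, with a global competitive fit.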

[14] = system: classical pathway (CP); test: CP-specific ELISA; type: biochemical, human; details: for C4b deposition (CP activity): 100 μM compound, single-concentration screen, 2% human serum
How it was run: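 Wells coated with human IgM received 2% (v/v) complement-preserved human serum with a two-fold test compound series (100–3.1 μM) in HBS++ plus 0.1% gelatin, 1 h at 37 °C. After TBS-T washes, deposited C4b was detected with mouse anti-C4b mAb and HRP anti-mouse IgG. Signals were normalized to uninhibited and serum-free controls. Triplicates were fit to a four-parameter dose-response model.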

[15] = recombinant human C1s-2SP, competitive inhibition model

SMILES: N=C(N)Nc1ccc(C(=O)O)cc1 [4-guanidinobenzoic acid]
- inhibition of trypsin [1]: failed to inhibit trypsin

SMILES: N=C(N)c1ccc(N2CCN(c3ccccc3)CC2)nc1 [A1, 6-(4-phenylpiperazin-1-yl)pyridine-3-carboximidamide]
- inhibition of C5a generation [2]: ~ 75%
- inhibition of Cathepsin-G [3]: did not inhibit
- Ki [4]: 5.8 µM
- inhibition of Neutrophil Elastase [5]: did not inhibit
- Ki [6]: 842 µM
- selectivity C1s over C1r ([6]; ratio of Ki values): ~ 145 fold
- Ki [7]: 24.6 µM
- solubility [8]: ≥ 10 mM
- inhibition of Factor Xa [9]: did not inhibit
- Ki [10]: 51.2 µM
- activity against the LP [11]: relatively weak activity against the LP compared to the CP
- IC50 [12]: ~85 µM
- Ki [13]: 8.5 µM
- C4b deposition (CP activity) [14]: reduced C4b deposition to less than two standard deviations below the mean; also recorded: essentially complete inhibition of C4b deposition
- IC50 ([14]; CP ELISA, C4b deposition, A1 100 – 3.1 μM): 22 µM

SMILES: O=C(COC(=O)Cn1cnc2scc(-c3cccs3)c2c1=O)Nc1ccc(O)cc1 [B5]
- C4b deposition (CP activity) [14]: reduced C4b deposition to less than two standard deviations below the mean

SMILES: N=C(N)c1ccc(N2CCN(c3cccc(F)c3)CC2)nc1 [meta-fluorine A1 analog]
- Ki [13, 15]: 19.5 µM

SMILES: Cc1cccc(N2CCN(c3ccc(C(=N)N)cn3)CC2)c1 [meta-methyl A1 analog]
- Ki [13, 15]: 22.6 µM

SMILES: N=C(N)c1ccc(N2CCN(c3ccc(Cl)cc3)CC2)nc1 [para-chlorine A1 analog]
- loss of activity compared to A1 [13]: > 10 fold

SMILES: N=C(N)c1ccc(N2CCN(c3ccc(F)cc3)CC2)nc1 [para-fluorine A1 analog]
- loss of activity compared to A1 [13]: > 10 fold

SMILES: N=C(N)c1cccnc1 [pyridine-3-carboximidamide, reference compound]
- inhibition of C1s ([4]; concentrations approaching ~375 μM, data not shown): failed to detect such inhibition

Next, values leading:

- C1s-2SP activity (initial velocity of ZGR cleavage) [13]: failed to inhibit C1s enzyme activity
SMILES: I.NC(N)=NCc1ccc(CN2CCc3ccccc32)cc1 [D4]

- C1s-2SP activity (initial velocity of ZGR cleavage) [13]: failed to inhibit C1s enzyme activity
SMILES: COc1ccc(CCNC(N)=NCc2ccc(OCCC(C)C)c(OC)c2)cc1.I [D10]

- C1s-2SP activity (initial velocity of ZGR cleavage) [13]: failed to inhibit C1s enzyme activity
SMILES: Cl.Cl.NC(N)=NCCCN(Cc1ccc(-c2ccccc2)cc1)S(=O)(=O)CCCN=C(N)N [F2]

- C1s-2SP activity (initial velocity of ZGR cleavage) [13]: failed to inhibit C1s enzyme activity
SMILES: COc1cccc(Oc2ccc(CN=C(N)Nc3ccccc3)cn2)c1.I [H1]

- C1s-2SP activity (initial velocity of ZGR cleavage) [13]: failed to inhibit C1s enzyme activity
SMILES: O=C(CSc1ncnc2sc(-c3ccccc3)cc12)NC(Cc1c[nH]c2ccccc12)C(=O)O (stereo not drawn) [H9]
